In ChEMBL document CHEMBL1137373 (J Med Chem, 2006):

What was measured:
[1] = target: T1, Amyloid-beta precursor protein (Homo sapiens, UniProt P05067); experiment: Displacement of [125I]IMSB from beta amyloid protein 40
[2] = target: T1, Amyloid-beta precursor protein; experiment: Displacement of [125I]IMPY from beta amyloid protein 40
[3] = Partition coefficient, log P of the compound; type: physicochemical; conditions: octanol/water
Summary of the method: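 Radioligand added to octanol/water (600 µL each), vortexed 3 min, centrifuged 2000 rpm 5 min. Aliquots of both layers counted, repartitioned until consistent. Run in triplicate. Log P taken as log of octanol/water cpm ratio.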

Mus musculus [4] = experiment: Biodistribution in muscle of iv dosed ICR mouse after 60 mins; type: ADME, organism-based, Muscle tissue; conditions: in vivo, 1 h
Summary of the method: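 Male ICR mice (25-30 g, four per time point) injected by tail vein with radioligand (0.74 MBq 125I or 1.85 MBq 18F) in 0.2 mL 10% ethanol-saline. Sacrificed at 2, 30, 60 or 120 min. Blood, organs, muscle and thyroid or bone weighed and counted in a gamma counter. Expressed as % injected dose per gram.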

Mus musculus [5] = experiment: Stability in iv dosed ICR mouse brain after 60 mins; type: ADME, organism-based; conditions: in vivo, 1 h
Summary of the method: (§1)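 Male ICR mice (25-30 g) given 18F radioligand (14.8 MBq/mouse) by tail vein, killed at 2, 30 and 60 min. Blood and whole brain homogenized in 1 mL chilled absolute ethanol, centrifuged 3000 rpm 3 min. Supernatant analysed by radio-TLC (20:1 CH2Cl2-CH3OH and 1:1:0.01 CH2Cl2-CH3OH-triethylamine) for percent parent radioligand.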

Mus musculus [6] = experiment: Stability in iv dosed ICR mouse blood after 60 mins; type: ADME, organism-based; conditions: in vivo, 1 h; summary of the method: as §1
Mus musculus [7] = experiment: Biodistribution in blood of iv dosed piperine-treated ICR mouse after 60 mins; type: ADME, organism-based; conditions: in vivo, 1 h
Summary of the method: (§2)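 Male ICR mice (25-30 g, four per time point) given radioligand mixed with piperine (2 mg/kg) in 0.2 mL 10% ethanol-saline by tail vein, 1.85 MBq for the 18F tracer. Killed at 2, 30, 60 or 120 min. Blood and organs removed, weighed and gamma-counted. Data given as % injected dose per gram tissue.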

Mus musculus [8] = experiment: Biodistribution in brain of iv dosed piperine-treated ICR mouse after 2 mins; type: ADME, organism-based; conditions: in vivo; summary of the method: as §2
Mus musculus [9] = experiment: Biodistribution in kidney of iv dosed piperine-treated ICR mouse after 2 mins; type: ADME, organism-based; conditions: in vivo; summary of the method: as §2
Mus musculus [10] = experiment: Biodistribution in spleen of iv dosed piperine-treated ICR mouse after 60 mins; type: ADME, organism-based; conditions: in vivo, 1 h; summary of the method: as §2
Homo sapiens = species on record: Homo sapiens; experiment: Increase in bioavailability in human in presence of piperine after 45 mins; type: ADME, organism-based; conditions: in vivo, 0.75 h
Rattus norvegicus = species on record: Rattus norvegicus; experiment: Increase in bioavailability in rat in presence of piperine at 1 to 2 hrs; type: ADME, organism-based; conditions: in vivo

T1 sequence (P05067 whole entry): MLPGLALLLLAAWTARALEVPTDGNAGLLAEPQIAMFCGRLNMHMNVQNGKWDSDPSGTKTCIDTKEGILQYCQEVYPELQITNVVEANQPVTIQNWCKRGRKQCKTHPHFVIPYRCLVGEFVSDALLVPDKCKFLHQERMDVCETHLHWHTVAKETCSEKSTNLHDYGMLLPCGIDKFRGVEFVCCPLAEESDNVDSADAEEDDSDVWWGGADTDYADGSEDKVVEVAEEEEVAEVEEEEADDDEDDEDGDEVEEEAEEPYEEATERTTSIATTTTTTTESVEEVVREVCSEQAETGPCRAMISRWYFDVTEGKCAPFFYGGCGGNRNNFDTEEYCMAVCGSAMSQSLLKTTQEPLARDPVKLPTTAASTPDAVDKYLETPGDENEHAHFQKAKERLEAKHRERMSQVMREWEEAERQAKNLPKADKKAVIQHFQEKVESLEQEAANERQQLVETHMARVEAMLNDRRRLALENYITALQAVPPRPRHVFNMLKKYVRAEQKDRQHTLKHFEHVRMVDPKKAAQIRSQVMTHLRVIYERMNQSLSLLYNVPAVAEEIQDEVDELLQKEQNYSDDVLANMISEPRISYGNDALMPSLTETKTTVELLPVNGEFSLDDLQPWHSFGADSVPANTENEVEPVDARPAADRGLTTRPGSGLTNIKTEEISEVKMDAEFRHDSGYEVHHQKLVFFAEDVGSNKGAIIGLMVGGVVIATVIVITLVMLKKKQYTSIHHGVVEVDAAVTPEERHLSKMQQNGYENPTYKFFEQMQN

Work on `COc1cc(/C=C/C(O)=C/C(=O)/C=C/c2cc(I)c(O)c(OC)c2)ccc1O` yielded a Ki [1] of 9.37 nM.
`COc1cc(/C=C/C(O)=C/C(C)=O)ccc1OCCF` showed a Ki [2] of 958 nM.
With `COc1cc(/C=C/C(C)=O)cc(I)c1O` the Ki [2] was 36.6 nM and the Ki [1] was 20 nM.
`COc1cc(/C=C/C(O)=C/C(C)=O)ccc1OCCCF` showed a Ki [2] of 316 nM.
Work on `COc1cc(/C=C/C(O)=C/C(C)=O)cc([125I])c1O` yielded a logP [3] of 1.35 and a Drug uptake (Mus musculus [4]) of 0.26 % ID/g.
`COc1cc(/C=C/C(O)=C/C(C)=O)cc(I)c1O` showed a Ki [2] of 24.9 nM.
In the case of `COc1cc(/C=C/C(O)=C/C(=O)/C=C/c2ccc(OCCC[18F])c(OC)c2)ccc1O`, the Activity (Mus musculus [5]) is reported as “Active”, the logP [3] is reported as 1.84 and the Drug uptake (Mus musculus [4]) is reported as 0.27 % ID/g. The Activity (Mus musculus [6]) was “Not Active”, the Drug uptake (Mus musculus [7]) was 0.82 % ID/g and the Drug uptake (Mus musculus [8]) was 0.77 % ID/g. It also gave a Drug uptake (Mus musculus [9]) of 8.69 % ID/g and a Drug uptake (Mus musculus [10]) of 41.07 % ID/g.
With `COc1cc(/C=C/C(O)=C/C(=O)/C=C/c2ccc(OCCCF)c(OC)c2)ccc1O` the Ki [1] was 0.07 nM.
`COc1cc(/C=C/C(C)=O)ccc1OCCCF` showed a Ki [2] of 839 nM.
In the case of `COc1cc(/C=C/C(C)=O)ccc1OCCF`, the Ki [2] is reported as 233 nM.
`COc1cc(/C=C/C(O)=C/C(=O)/C=C/c2cc([125I])c(O)c(OC)c2)ccc1O` gave a logP [3] of 0.94.
Compound `O=C(O)c1cc(/N=N/c2ccc(-c3ccc(/N=N/c4ccc(O)c(C(=O)O)c4)cc3)cc2)ccc1O` [CHRYSAMINE G] has a Ki [1] of 0.16 nM.
In the case of `COc1cc(/C=C/C(=O)CC(=O)/C=C/c2ccc(O)c(OC)c2)ccc1O` [CURCUMIN], the “Bioavailability Increase” value (Homo sapiens) is reported as 2000% and the “Bioavailability Increase” value (Rattus norvegicus) is reported as 154%.
